Measurements published in ChEMBL document CHEMBL4433205, “Dual Pharmacophores Explored via Structure-Activity Relationship (SAR) Matrix: Insights into Potent, Bifunctional Opioid Ligand Design” (J Med Chem, 2019).
pEC50, pKi: −log10 of the molar value. The source made the active and inactive calls.

Tests used:
[1] = species on record: Rattus norvegicus; assay: Selectivity ratio of Ki for rat delta opioid receptor expressed in rat C6 cell membranes to Ki for rat mu opioid receptor expressed in rat C6 cell membranes; assay type: cell-based
How it was run: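 Competition binding against 0.2 nM [3H]-diprenorphine, using C6 membranes expressing rat MOR or rat DOR (20 μg protein/tube). Run in 50 mM Tris-HCl pH 7.4, 1 h at room temperature with shaking, then filtration and scintillation counting. Nonspecific binding with 10 μM naloxone.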

[2] = molecular target: Mu-type opioid receptor (Rattus norvegicus) (UniProt P33535); assay: Agonist activity at rat mu opioid receptor expressed in rat C6 glioma cell membranes assessed as stimulation of [35S]GTPgammaS binding measured after 1 hr relative to DAMGO; assay type: functional
Sequence of Mu-type opioid receptor (Rattus norvegicus) (P33535 whole entry): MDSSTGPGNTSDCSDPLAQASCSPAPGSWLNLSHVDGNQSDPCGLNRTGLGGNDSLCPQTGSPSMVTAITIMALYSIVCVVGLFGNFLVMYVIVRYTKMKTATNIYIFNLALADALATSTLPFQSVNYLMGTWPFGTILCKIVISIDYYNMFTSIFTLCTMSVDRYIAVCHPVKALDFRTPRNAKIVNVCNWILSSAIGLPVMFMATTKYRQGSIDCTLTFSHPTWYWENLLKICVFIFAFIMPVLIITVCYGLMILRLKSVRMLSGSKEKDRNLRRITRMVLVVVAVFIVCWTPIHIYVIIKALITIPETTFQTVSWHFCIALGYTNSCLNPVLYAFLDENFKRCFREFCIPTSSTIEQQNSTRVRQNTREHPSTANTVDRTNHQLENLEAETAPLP

[3] = molecular target: T1, Delta-type opioid receptor (Rattus norvegicus, UniProt P33533); assay: Agonist activity at rat delta opioid receptor expressed in rat C6 cell membranes assessed as stimulation of [35S]GTPgammaS binding measured after 1 hr; assay type: functional; details: for EC50: c6
T1 sequence (P33533 whole entry): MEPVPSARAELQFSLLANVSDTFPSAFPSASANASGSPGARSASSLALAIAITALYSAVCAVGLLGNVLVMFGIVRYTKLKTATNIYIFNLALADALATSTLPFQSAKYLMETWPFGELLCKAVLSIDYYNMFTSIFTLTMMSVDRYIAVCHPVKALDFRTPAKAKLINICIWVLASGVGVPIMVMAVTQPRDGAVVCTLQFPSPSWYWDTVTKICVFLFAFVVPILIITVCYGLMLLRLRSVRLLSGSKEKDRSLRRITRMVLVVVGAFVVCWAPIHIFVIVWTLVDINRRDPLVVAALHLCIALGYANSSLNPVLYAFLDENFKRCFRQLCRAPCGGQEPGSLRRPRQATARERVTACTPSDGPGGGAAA

[4] = molecular target: T2, Kappa-type opioid receptor (Homo sapiens, UniProt P41145); assay: Agonist activity at human kappa opioid receptor expressed in CHO cell membranes assessed as stimulation of [35S]GTPgammaS binding measured after 1 hr; assay type: functional; details: for pEC50: read-out: EC50; for EC50: cho
T2 sequence (P41145 whole entry): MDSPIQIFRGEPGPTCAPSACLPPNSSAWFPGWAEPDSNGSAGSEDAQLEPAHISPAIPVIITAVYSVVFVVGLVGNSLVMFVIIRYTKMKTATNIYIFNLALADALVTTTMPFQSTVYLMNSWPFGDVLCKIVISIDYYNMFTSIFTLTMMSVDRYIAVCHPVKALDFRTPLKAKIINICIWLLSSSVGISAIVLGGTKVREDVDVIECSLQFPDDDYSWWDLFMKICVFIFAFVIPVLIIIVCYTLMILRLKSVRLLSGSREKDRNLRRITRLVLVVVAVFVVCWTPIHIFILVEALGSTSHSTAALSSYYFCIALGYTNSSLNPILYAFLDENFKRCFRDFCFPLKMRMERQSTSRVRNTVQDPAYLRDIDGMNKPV

[5] = molecular target: Delta-type opioid receptor (Rattus norvegicus) (UniProt P33533); assay: Agonist activity at rat delta opioid receptor expressed in rat C6 cell membranes assessed as stimulation of [35S]GTPgammaS binding incubated for 1 hr relative to DPDPE; assay type: functional
Sequence of Delta-type opioid receptor (Rattus norvegicus) (P33533 whole entry): as the sequence (P33533 whole entry) above

[6] = molecular target: T1, Delta-type opioid receptor; assay: Displacement of [3H]diprenorphine from rat delta opioid receptor expressed in rat C6 cell membranes measured after 1 hr by liquid scintillation counting method
[7] = molecular target: T2, Kappa-type opioid receptor; assay: Agonist activity at human kappa opioid receptor expressed in CHO cell membranes assessed as stimulation of [35S]GTPgammaS binding to G protein incubated for 1 hr relative to U69,593; assay type: functional
[8] = molecular target: T3, Mu-type opioid receptor (Rattus norvegicus, UniProt P33535); assay: Displacement of [3H]diprenorphine from rat mu opioid receptor expressed in rat C6 cell membranes measured after 1 hr by liquid scintillation counting method
T3 sequence (P33535 whole entry): as the sequence (P33535 whole entry) above
How it was run: (§1)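 Competition with 0.2 nM [3H]-diprenorphine on membranes (20 μg protein/tube) from stably transfected cells in 50 mM Tris-HCl pH 7.4, 1 h at room temperature with shaking; GF/C filtration, three washes, scintillation counting. Nonspecific binding defined with 10 μM naloxone.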

[9] = molecular target: T3, Mu-type opioid receptor; assay: (§2) Agonist activity at rat mu opioid receptor expressed in rat C6 cell membranes assessed as stimulation of [35S]GTPgammaS binding measured after 1 hr; assay type: functional
How it was run: (§3)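 Membranes (10–20 μg protein/tube) from stably transfected cells incubated 1 h at 25°C in 50 mM Tris-HCl, 100 mM NaCl, 5 mM MgCl2, pH 7.4, with 0.1 nM [35S]-GTPγS, 30 μM GDP and varying test concentrations; filtration, scintillation counting.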

[10] = test system: Mus musculus; assay: Antinociceptive activity in C57BL/6 mouse assessed as increase in latency to tail withdrawal up to 10 mg/kg, ip administered at 30 mins interval measured during compound dosing by warm water tail withdrawal assay relative to control; assay type: functional
How it was run: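 Male C57BL/6 mice, 20–30 g, 8–16 weeks. Saline ip, baseline latency 30 min later; then cumulative ip doses 1, 3.2, 10 mg/kg in 5% DMSO/saline at 30 min intervals, latency read 30 min after each. Tail tip (2–3 cm) in 50°C water, 20 s cutoff; expressed as % MPE (MPE = 20 s).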

[11] = molecular target: T2, Kappa-type opioid receptor; assay: Displacement of [3H]diprenorphine from human kappa opioid receptor expressed in CHO cell membranes measured after 1 hr by liquid scintillation counting method; how it was run: as §1
[12] = Lipophilicity, log P of the compound; assay type: physicochemical; details: octanol/water
[13] = test system: Mus musculus; assay: Antinociceptive activity in C57BL/6 mouse assessed as increase in latency to tail withdrawal by measuring time of action at 10 mg/kg, ip administered as bolus dose by warm water tail withdrawal assay; assay type: functional
How it was run: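 Male C57BL/6 mice; saline ip, baseline 30 min later, then single 10 mg/kg ip bolus in 5% DMSO/saline. Tail withdrawal in 50°C water (20 s cutoff) at 5, 15, 30 min and every 30 min until return to baseline; duration = time from dosing to baseline return, done only for fully active compounds.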

[14] = molecular target: Mu-type opioid receptor (Rattus norvegicus) (UniProt P33535); assay: as §2; assay type: functional; how it was run: as §3
[15] = molecular target: Delta-type opioid receptor (Rattus norvegicus) (UniProt P33533); assay: Agonist activity at rat delta opioid receptor expressed in C6 cell membranes assessed as stimulation of [35S]GTPgammaS binding at 1 uM incubated for 1 hr relative to SNC80; assay type: functional
How it was run: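 Rat DOR in C6 glioma membranes, [35S]-GTPγS binding (0.1 nM, 30 μM GDP, 1 h, 25°C). SNC80 concentration–response run alone and with 1 μM test compound present; stimulation expressed relative to SNC80. Ke = compound concentration/(EC50 shift − 1). Mean of ≥3 assays in duplicate.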

[16] = molecular target: Delta-type opioid receptor (Rattus norvegicus) (UniProt P33533); assay: Antagonist activity at rat delta opioid receptor expressed in rat C6 cell membranes assessed as inhibition of SNC80-induced [35S] GTPgammaS binding measured after 1 hr; assay type: functional
How it was run: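 Membranes from rat C6 glioma cells stably expressing rat DOR; [35S]-GTPγS (0.1 nM) binding stimulated by SNC80 concentration–response, alone or with test compound at 1 μM, 1 h at 25°C in 50 mM Tris-HCl, 100 mM NaCl, 5 mM MgCl2, pH 7.4, with 30 μM GDP; filtration and scintillation counting.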

Cc1cc(O)cc(C)c1C[C@H](N)C(=O)N[C@@H]1CCN(S(C)(=O)=O)c2ccc(Cc3ccccc3)cc21.O=C(O)C(F)(F)F
Ratio Ki [1]: 7 | Efficacy [2]: 98% | pEC50 ([3]; read-out: EC50): 7.92 | pEC50 [4]: 6.92 | Efficacy [5]: 22% | pKi [6]: 9.39 | Efficacy [7]: 60% | pKi [8]: 10.22 | pEC50 [9]: 9.64 | MPE [10]: 100% | pKi [11]: 8.10 | logP [12]: 3.3 | Time [13]: 60 min

Cc1cc(O)cc(C)c1C[C@H](N)C(=O)N[C@@H]1CCN(C(=O)c2ccccc2)c2ccc(Cc3ccc4c(c3)OCCO4)cc21.O=C(O)C(F)(F)F
Ratio Ki [1]: 0.2 | Efficacy [2]: inactive | EC50 [3]: Not Active | pEC50 [4]: < 6.30 | Efficacy [5]: inactive | pKi [6]: 9.66 | Efficacy [7]: 60% | pKi [8]: 8.82 | Activity [14]: inactive | MPE [10]: inactive | pKi [11]: 6.62 | logP [12]: 4.4

Cc1cc(O)cc(C)c1C[C@H](N)C(=O)N[C@@H]1CCN(C(=O)c2ccccc2)c2ccc(Cc3ccc4ccccc4c3)cc21.O=C(O)C(F)(F)F
Efficacy [2]: 57% | EC50 [3]: Not Active | EC50 [4]: Not Active | pKi [6]: 9.34 | Efficacy [7]: inactive | pKi [8]: 9.59 | pEC50 [9]: 8.10 | MPE [10]: 100% | pKi [11]: 6.80 | Time [13]: 150 min

CC(=O)N1CC[C@@H](NC(=O)[C@@H](N)Cc2c(C)cc(O)cc2C)c2cc(CN3CCc4ccccc4C3)ccc21.O=C(O)C(F)(F)F
Ratio Ki [1]: 5 | Efficacy [2]: 96% | EC50 [3]: Not Active | pEC50 [4]: 6.72 | Efficacy [5]: inactive | pKi [6]: 9.05 | Efficacy [7]: 41% | pKi [8]: 9.72 | pEC50 [9]: 8.22 | MPE [10]: 100% | pKi [11]: 9.11 | logP [12]: 3.2 | Time [13]: 240 min

Cc1cc(O)cc(C)c1C[C@H](N)C(=O)N[C@@H]1CCNc2ccc(Cc3ccccc3)cc21.O=C(O)C(F)(F)F
MPE [10]: 100% | logP [12]: 3.8 | Time [13]: 120 min

Cc1cc(O)cc(C)c1C[C@H](N)C(=O)N[C@@H]1CCN(S(C)(=O)=O)c2ccc(CN3CCc4ccccc4C3)cc21.O=C(O)C(F)(F)F
Activity [15]: 100% | Ratio Ki [1]: 9 | Efficacy [2]: 114% | Ke [16]: 0.85 nM | EC50 [3]: Not Active | pEC50 [4]: 7.35 | Efficacy [5]: inactive | pKi [6]: 9.01 | Efficacy [7]: 51% | pKi [8]: 9.96 | pEC50 [9]: 9.92 | MPE [10]: 100% | pKi [11]: 8.96 | logP [12]: 3.1 | Time [13]: 90 min

Cc1cc(O)cc(C)c1C[C@H](N)C(=O)N[C@@H]1CCN(S(C)(=O)=O)c2ccc(Cc3cnc4ccccc4c3)cc21.O=C(O)C(F)(F)F
Ratio Ki [1]: 3 | Efficacy [2]: 96% | EC50 [3]: Not Active | EC50 [4]: Not Active | Efficacy [5]: inactive | pKi [6]: 9.19 | Efficacy [7]: inactive | pKi [8]: 9.64 | pEC50 [9]: 9.59 | MPE [10]: 50% | pKi [11]: 8.15 | logP [12]: 3.1

Cc1cc(O)cc(C)c1C[C@H](N)C(=O)N[C@@H]1CCN(C(=O)c2ccccc2)c2ccc(CN3CCc4ccccc4C3)cc21.O=C(O)C(F)(F)F
Ratio Ki [1]: 11 | Efficacy [2]: 93% | EC50 [3]: Not Active | EC50 [4]: Not Active | Efficacy [5]: inactive | pKi [6]: 8.40 | Efficacy [7]: inactive | pKi [8]: 9.43 | pEC50 [9]: 8.38 | MPE [10]: inactive | pKi [11]: 6.80 | logP [12]: 4.5

Cc1cc(O)cc(C)c1C[C@H](N)C(=O)N[C@@H]1CCN(C(=O)C2CC2)c2ccc(Cc3ccc4c(c3)OCCO4)cc21.O=C(O)C(F)(F)F
Ratio Ki [1]: 0.7 | Efficacy [2]: 36% | EC50 [3]: Not Active | EC50 [4]: Not Active | Efficacy [5]: inactive | pKi [6]: 9.72 | Efficacy [7]: inactive | pKi [8]: 9.55 | pEC50 [9]: 8.22 | MPE [10]: inactive | pKi [11]: 6.39 | logP [12]: 3.7
